Measurements reported in ChEMBL document CHEMBL2040727, “Substituted thiazoles VI. Synthesis and antitumor activity of new 2-acetamido- and 2 or 3-propanamido-thiazole analogs” (2012).

What was measured:
Assay type in all cases: functional
K562 = assay: Growth inhibition of human K562 cells at 10 uM after 48 hrs by coulter counter analysis; conditions: K562, 48 h, read-out: GI
How it was run: (§1)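 Single-dose NCI 60-line panel screen of test compounds. Cells grown in RPMI 1640 with 10% FBS. Compounds dissolved in DMSO, then diluted in phosphate buffer saline (final DMSO below 1%). Wells run in duplicate at 6 × 10⁴ cells/ml. Controls held PBS and DMSO at matching dilutions. Incubation 48 h at 37 °C under humidified 5% CO2. Cells diluted tenfold in saline and counted by Coulter counter. Percent growth inhibition taken from mean-graph of treated-cell growth.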

ACHN = assay: Growth inhibition of human ACHN cells at 10 uM after 48 hrs by coulter counter analysis; conditions: read-out: GI; how it was run: as §1
SNB-19 = assay: Growth inhibition of human SNB19 cells at 10 uM after 48 hrs by coulter counter analysis; conditions: SNB-19, 48 h, read-out: GI; how it was run: as §1
HCC 2998 = assay: Growth inhibition of human HCC2998 cells at 10 uM after 48 hrs by coulter counter analysis; conditions: HCC 2998, 48 h, read-out: GI; how it was run: as §1
NCI-H522 = assay: Growth inhibition of human NCI-H522 cells at 10 uM after 48 hrs by coulter counter analysis; conditions: NCI-H522, 48 h, read-out: GI; how it was run: as §1
MDA-MB-468 = assay: Growth inhibition of human MDA-MB-468 cells at 10 uM after 48 hrs by coulter counter analysis; conditions: MDA-MB-468, 48 h, read-out: GI; how it was run: as §1
KM12 = assay: Growth inhibition of human KM12 cells at 10 uM after 48 hrs by coulter counter analysis; conditions: KM12, 48 h, read-out: GI; how it was run: as §1
SN12C = assay: Growth inhibition of human SN12C cells at 10 uM after 48 hrs by coulter counter analysis; conditions: read-out: GI; how it was run: as §1
[1] = Growth inhibition of human NCI-ADR-RES cells at 10 uM after 48 hrs by coulter counter analysis; conditions: read-out: GI; how it was run: as §1
UO-31 = assay: Growth inhibition of human UO31 cells at 10 uM after 48 hrs by coulter counter analysis; conditions: UO-31, 48 h, read-out: GI
How it was run: (§2)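 Single-dose screen in the NCI 60 cell line panel. Cells grown in RPMI 1640 with 10% FBS. Compounds dissolved in DMSO and diluted in phosphate buffered saline, final DMSO under 1%. Duplicate wells seeded from culture at 6 × 10⁴ cells/ml. Incubated 48 h at 37 °C, humidified, 5% CO2. Cells diluted tenfold in saline and Coulter-counted. Percent growth inhibition computed against PBS/DMSO controls.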

SK-MEL-5 = assay: Growth inhibition of human SK-MEL-5 cells at 10 uM after 48 hrs by coulter counter analysis; conditions: SK-MEL-5, 48 h, read-out: GI; how it was run: as §1
NCI-H460 = assay: Growth inhibition of human NCI-H460 cells at 10 uM after 48 hrs by coulter counter analysis; conditions: NCI-H460, 48 h, read-out: GI; how it was run: as §1
SK-MEL-28 = assay: Growth inhibition of human SK-MEL-28 cells at 10 uM after 48 hrs by coulter counter analysis; conditions: SK-MEL-28, 48 h, read-out: GI; how it was run: as §1
HOP-62 = assay: Growth inhibition of human HOP62 cells at 10 uM after 48 hrs by coulter counter analysis; conditions: HOP-62, 48 h, read-out: GI; how it was run: as §1
SF-539 = assay: Growth inhibition of human SF539 cells at 10 uM after 48 hrs by coulter counter analysis; conditions: SF-539, 48 h, read-out: GI; how it was run: as §1
HT-29 = assay: Growth inhibition of human HT-29 cells at 10 uM after 48 hrs by coulter counter analysis; conditions: HT-29, 48 h, read-out: GI; how it was run: as §1
SK-MEL-2 = assay: Growth inhibition of human SK-MEL-2 cells at 10 uM after 48 hrs by coulter counter analysis; conditions: SK-MEL-2, 48 h, read-out: GI; how it was run: as §1
OVCAR-3 = assay: Growth inhibition of human OVCAR3 cells at 10 uM after 48 hrs by coulter counter analysis; conditions: OVCAR-3, 48 h, read-out: GI; how it was run: as §1
MDA-MB-231 = assay: Growth inhibition of human MDA-MB-231 cells at 10 uM after 48 hrs by coulter counter analysis; conditions: MDA-MB-231, 48 h, read-out: GI; how it was run: as §1
LOX IMVI = assay: Growth inhibition of human LOXIMVI cells at 10 uM after 48 hrs by coulter counter analysis; conditions: read-out: GI; how it was run: as §1
A498 = assay: Growth inhibition of human A498 cells at 10 uM after 48 hrs by coulter counter analysis; conditions: A498, 48 h, read-out: GI; how it was run: as §1
NCI-H226 = assay: Growth inhibition of human NCI-H226 cells at 10 uM after 48 hrs by coulter counter analysis; conditions: NCI-H226, 48 h, read-out: GI; how it was run: as §1
CAKI-1 = assay: Growth inhibition of human Caki1 cells at 10 uM after 48 hrs by coulter counter analysis; conditions: CAKI-1, 48 h, read-out: GI; how it was run: as §1
BT-549 = assay: Growth inhibition of human BT549 cells at 10 uM after 48 hrs by coulter counter analysis; conditions: BT-549, 48 h, read-out: GI; how it was run: as §1
A549 = assay: Growth inhibition of human A549/ATCC cells at 10 uM after 48 hrs by coulter counter analysis; conditions: A549, 48 h, read-out: GI; how it was run: as §1
HOP-92 = assay: Growth inhibition of human HOP92 cells at 10 uM after 48 hrs by coulter counter analysis; conditions: HOP-92, 48 h, read-out: GI; how it was run: as §1
OVCAR-8 = assay: Growth inhibition of human OVCAR8 cells at 10 uM after 48 hrs by coulter counter analysis; conditions: OVCAR-8, 48 h, read-out: GI; how it was run: as §1
T47D = assay: Growth inhibition of human T47D cells at 10 uM after 48 hrs by coulter counter analysis; conditions: read-out: GI; how it was run: as §2
OVCAR-5 = assay: Growth inhibition of human OVCAR5 cells at 10 uM after 48 hrs by coulter counter analysis; conditions: OVCAR-5, 48 h, read-out: GI; how it was run: as §1
EKVX = assay: Growth inhibition of human EKVX cells at 10 uM after 48 hrs by coulter counter analysis; conditions: read-out: GI; how it was run: as §1
OVCAR-4 = assay: Growth inhibition of human OVCAR4 cells at 10 uM after 48 hrs by coulter counter analysis; conditions: OVCAR-4, 48 h, read-out: GI; how it was run: as §1
786-0 = assay: Growth inhibition of human 786-0 cells at 10 uM after 48 hrs by coulter counter analysis; conditions: 786-0, 48 h, read-out: GI; how it was run: as §1
MDA-MB-435 = assay: Growth inhibition of human MDA-MB-435 cells at 10 uM after 48 hrs by coulter counter analysis; conditions: MDA-MB-435, 48 h, read-out: GI; how it was run: as §1
SNB-75 = assay: Growth inhibition of human SNB75 cells at 10 uM after 48 hrs by coulter counter analysis; conditions: SNB-75, 48 h, read-out: GI; how it was run: as §2

Row | SMILES | inhibition of growth at 10 µM (K562) | inhibition of growth at 10 µM (ACHN) | inhibition of growth at 10 µM (SNB-19) | inhibition of growth at 10 µM (HCC 2998) | inhibition of growth at 10 µM (NCI-H522) | inhibition of growth at 10 µM (MDA-MB-468) | inhibition of growth at 10 µM (KM12) | inhibition of growth at 10 µM (SN12C) | inhibition of growth at 10 µM [1] | inhibition of growth at 10 µM (UO-31) | inhibition of growth at 10 µM (SK-MEL-5) | inhibition of growth at 10 µM (NCI-H460) | inhibition of growth at 10 µM (SK-MEL-28) | inhibition of growth at 10 µM (HOP-62) | inhibition of growth at 10 µM (SF-539) | inhibition of growth at 10 µM (HT-29) | inhibition of growth at 10 µM (SK-MEL-2) | inhibition of growth at 10 µM (OVCAR-3) | inhibition of growth at 10 µM (MDA-MB-231) | inhibition of growth at 10 µM (LOX IMVI) | other results
1 | CCOC(=O)c1sc(NC(=O)CN(C)C)nc1C | < 10% | < 10% | < 10% | < 10% | < 10% | < 10% | < 10% | < 10% | < 10% | 14.8% | < 10% | < 10% | < 10% | < 10% | < 10% | < 10% | < 10% | < 10% | < 10% | < 10% | inhibition of growth at 10 µM (A498): < 10%; inhibition of growth at 10 µM (NCI-H226): < 10%; inhibition of growth at 10 µM (CAKI-1): < 10%; inhibition of growth at 10 µM (BT-549): < 10%; inhibition of growth at 10 µM (A549): < 10%; inhibition of growth at 10 µM (HOP-92): < 10%; inhibition of growth at 10 µM (OVCAR-8): < 10%; inhibition of growth at 10 µM (T47D): < 10%; inhibition of growth at 10 µM (OVCAR-5): < 10%; inhibition of growth at 10 µM (EKVX): < 10%; inhibition of growth at 10 µM (OVCAR-4): < 10%; inhibition of growth at 10 µM (786-0): < 10%; inhibition of growth at 10 µM (MDA-MB-435): < 10%; inhibition of growth at 10 µM (SNB-75): < 10%
2 | CCOC(=O)c1sc(NC(=O)CCN2CCOCC2)nc1C | < 10% | < 10% | < 10% | < 10% | < 10% | < 10% | < 10% | < 10% | < 10% | 10.6% | < 10% | < 10% | < 10% | < 10% | < 10% | < 10% | < 10% | < 10% | < 10% | < 10% | inhibition of growth at 10 µM (A498): < 10%; inhibition of growth at 10 µM (NCI-H226): < 10%; inhibition of growth at 10 µM (CAKI-1): < 10%; inhibition of growth at 10 µM (BT-549): < 10%; inhibition of growth at 10 µM (A549): < 10%; inhibition of growth at 10 µM (HOP-92): 21.9%; inhibition of growth at 10 µM (OVCAR-8): < 10%; inhibition of growth at 10 µM (T47D): < 10%; inhibition of growth at 10 µM (OVCAR-5): < 10%; inhibition of growth at 10 µM (EKVX): < 10%; inhibition of growth at 10 µM (OVCAR-4): < 10%; inhibition of growth at 10 µM (786-0): < 10%; inhibition of growth at 10 µM (MDA-MB-435): < 10%; inhibition of growth at 10 µM (SNB-75): < 10%
3 | CCOC(=O)c1sc(NC(=O)CCN2CCN(C)CC2)nc1C | < 10% | < 10% | < 10% | < 10% | 12.9% | 25.2% | < 10% | < 10% | < 10% | 19.3% | < 10% | < 10% | < 10% | < 10% | < 10% | < 10% | < 10% | < 10% | < 10% | 15.5% | inhibition of growth at 10 µM (A498): < 10%; inhibition of growth at 10 µM (NCI-H226): < 10%; inhibition of growth at 10 µM (CAKI-1): 12.5%; inhibition of growth at 10 µM (BT-549): < 10%; inhibition of growth at 10 µM (A549): < 10%; inhibition of growth at 10 µM (HOP-92): < 10%; inhibition of growth at 10 µM (OVCAR-8): < 10%; inhibition of growth at 10 µM (T47D): < 10%; inhibition of growth at 10 µM (OVCAR-5): < 10%; inhibition of growth at 10 µM (EKVX): 15.9%; inhibition of growth at 10 µM (OVCAR-4): < 10%; inhibition of growth at 10 µM (786-0): < 10%; inhibition of growth at 10 µM (MDA-MB-435): < 10%; inhibition of growth at 10 µM (SNB-75): < 10%
